Values after ≈ are worked out from the molar mass of the structure shown.
Experiments:
[1] = tested on: Streptococcus pneumoniae; assay: Antibacterial activity against Streptococcus pneumoniae MTCC 1936 assessed as growth inhibition after 24 to 48 hrs by broth microdilution method; assay type: functional
Outline: (§1)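 Bacteria were grown in Mueller-Hinton broth with inoculum adjusted to 10⁸ CFU mL⁻¹ by turbidity. Compounds were serially diluted in 2% aqueous DMSO and incubated at 37 °C overnight. Growth was checked by subculture at 24 and 48 h. MIC was taken as the highest dilution with no turbidity after spot subculture.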

[2] = tested on: Bacillus subtilis; assay: Antibacterial activity against Bacillus subtilis MTCC 441 assessed as growth inhibition after 24 to 48 hrs by broth microdilution method; assay type: functional; outline: as §1
[3] = tested on: Clostridium tetani; assay: Antibacterial activity against Clostridium tetani MTCC 449 assessed as growth inhibition after 24 to 48 hrs by broth microdilution method; assay type: functional
[4] = tested on: Escherichia coli; assay: Antibacterial activity against Escherichia coli MTCC 443 assessed as growth inhibition after 24 to 48 hrs by broth microdilution method; assay type: functional; outline: as §1
[5] = tested on: Salmonella typhi; assay: Antibacterial activity against Salmonella typhi MTCC 98 assessed as growth inhibition after 24 to 48 hrs by broth microdilution method; assay type: functional, Salmonella enterica subsp. enterica serovar Typhi; details: Salmonella enterica
[6] = tested on: Vibrio cholerae; assay: Antibacterial activity against Vibrio cholerae MTCC 3906 assessed as growth inhibition after 24 to 48 hrs by broth microdilution method; assay type: functional
[7] = tested on: Candida albicans; assay: Antifungal activity against Candida albicans MTCC 227 assessed as growth inhibition after 24 to 48 hrs by broth microdilution method; assay type: functional
Outline: (§2)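 Fungal nutrition used Sabouraud Dextrose broth with inoculum at 10⁸ CFU mL⁻¹ by turbidity. Serial compound dilutions were made in 2% DMSO in water. Growth was noted on subculture after 24 and 48 h. MIC was taken as the highest dilution preventing visible turbidity after spot subculture.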

[8] = tested on: Aspergillus fumigatus; assay: Antifungal activity against Aspergillus fumigatus MTCC 3008 assessed as growth inhibition after 24 to 48 hrs by broth microdilution method; assay type: functional; outline: as §2
[9] = tested on: Mycobacterium tuberculosis; assay: Antitubercular activity against Mycobacterium tuberculosis H37Rv assessed as inhibition of colony formation at 250 ug/mL after 2 to 4 weeks by Lowensteine-Jensen method relative to control; assay type: functional
[10] = tested on: Mycobacterium tuberculosis; assay: Antitubercular activity against Mycobacterium tuberculosis H37Rv assessed as inhibition of colony formation at 100 ug/mL after 2 to 4 weeks by Lowensteine-Jensen method relative to control; assay type: functional
[11] = tested on: Plasmodium falciparum; assay: Antimalarial activity against chloroquine/quinine sensitive Plasmodium falciparum assessed as parasite growth inhibition after 48 hrs; assay type: functional, organism-based

Structure (SMILES) | MIC [1] [µg/mL] | MIC [2] [µg/mL] | MIC [3] [µg/mL] | MIC [4] [µg/mL] | MIC [5] [µg/mL] | MIC [6] [µg/mL] | MIC [7] [µg/mL] | MIC [8] [µg/mL] | inhibition at 250 µg/mL [9] [%] | inhibition at 100 µg/mL [10] [%] | IC50 [11] [µg/mL]
CCOC(=O)C1=C(N)N(c2ccc(O)cc2)C2=C(C(=O)CCC2)C1c1c(C)nn(-c2ccccc2)c1-n1ccnc1 (configuration not stated) | 250 (≈ 454 µM) | 200 (≈ 363 µM) | 200 (≈ 363 µM) | 62.5 (≈ 114 µM) | 200 (≈ 363 µM) | 200 (≈ 363 µM) | 500 (≈ 908 µM) | 500 (≈ 908 µM) | 41 | 37 | 0.067 (≈ 0.122 µM)
CCOC(=O)C1=C(N)N(c2ccccc2)C2=C(C(=O)CC(C)(C)C2)C1c1c(C)nn(-c2ccccc2)c1-n1ccnc1 (configuration not stated) | 500 (≈ 889 µM) | 250 (≈ 444 µM) | 200 (≈ 355 µM) | 250 (≈ 444 µM) | 200 (≈ 355 µM) | 125 (≈ 222 µM) | 250 (≈ 444 µM) | 500 (≈ 889 µM) | 45 | 37 | 1.47 (≈ 2.61 µM)

Source: ChEMBL document CHEMBL3232885, “Synthesis, characterization and pharmacological screening of some novel 5-imidazopyrazole incorporated polyhydroquinoline derivatives” (Eur J Med Chem, 2014)
